Measurements from ChEMBL document CHEMBL1275359, “Pro-apoptotic activity of lipidic α-amino acids isolated from Protopalythoa variabilis” (Bioorg Med Chem, 2010).
Activity calls are given as the source filed them.

What was measured:
Assay type in all cases: functional, cell-based
HCT-8 = assay: Cytotoxicity against human HCT8 cells at 5 ug/ml after 72 hrs by MTT assay
Outline: (§1)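 Cells kept in log-phase growth in RPMI-1640 with 2 mM glutamine, 10% fetal calf serum, streptomycin and 100 U/ml penicillin at 37 °C, 5% CO₂. Single concentration of 5 µg/ml applied for 72 h. Growth read by MTT, reported as percent growth inhibition relative to untreated cells. Data from three to four experiments.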

MDA-MB-435 = assay: Cytotoxicity against human MDA-MB-435 cells at 5 ug/ml after 72 hrs by MTT assay; outline: as §1
HL-60 = assay: Cytotoxicity against human HL60 cells at 5 ug/ml after 72 hrs by MTT assay; outline: as §1
SF-295 = assay: Cytotoxicity against human SF295 cells at 5 ug/ml after 72 hrs by MTT assay; outline: as §1

Measured: Activity

CCCCCCCCCCC(N)C(=O)OC (stereo not drawn)
active: HCT-8 | MDA-MB-435 | HL-60 | SF-295

CCCCCCCCC(N)C(=O)OC (stereo not drawn)
active: HCT-8 | MDA-MB-435 | HL-60 | SF-295
